# ChEMBL document CHEMBL5724801, “EUbOPEN Chemogenomics Library - Multiplex” (2024)
# Values joined by “and” are separate entries in the source; they are usually repeats but may differ in a detail not shown here. Equal values may be shown once.
# System: HEK-293T
# Assay: Multiplex assay against HEK293T
# Format: toxicity, cell-based
# Conditions: human
# Method in brief: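 Phenotypes for tubulin, mitochondrial mass and membrane permeability are expressed as per cents of healthy-nucleus cells. Cells were stained live at seeding with Hoechst33342, BioTracker Green Microtubule Cytoskeleton Dye, MitoTracker Red and Annexin V Alexa Fluor 680, then imaged after compound addition on a CQ1 microscope at 37°C and 5% CO2. Machine-learning gating in CellPathfinder separated Hoechst high-intensity objects from normal cells, divided normal cells by nuclear state (healthy, pyknosed, fragmented) and divided pyknosed cells into mitotic or apoptotic.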
# [1] = 12 h, 1 µM, compound concentration 1 uM
# [2] = 12 h, 10 µM, compound concentration 10 uM
# [3] = 24 h, 1 µM, compound concentration 1 uM
# [4] = 24 h, 10 µM, compound concentration 10 uM
# [5] = 48 h, 1 µM, compound concentration 1 uM
# [6] = 48 h, 10 µM, compound concentration 10 uM
smiles,measurement,setting,value
COCCNc1cc(NC(=O)N2CCCc3cc(CN4CCN(C)CC4=O)c(C=O)nc32)ncc1C#N [FGF401],Population Apoptotic (%),[1],5.7% and 11.57%
same,Population Fragmented Nuclei (%),[1],1.49% and 2.8%
same,Population Hoechst High Intensity Objects (%),[1],0%
same,Population Membrane Permeable-Phenotype (%),[1],1.74% and 5.56%
same,Population Mitotic Cells (%),[1],94.3% and 88.43%
same,Population Normal (%),[1],100%
same,Population Pyknosed Nuclei (%),[1],47.16% and 84.62%
same,Population Tubulin-Different-Phenotype (%),[1],6.4% and 11.11%
same,Total Cell Count,[1],335 and 143
same,Population Fragmented Nuclei (%),[2],2.52% and 7.02%
same,Population Hoechst High Intensity Objects (%),[2],0%
same,Population Membrane Permeable-Phenotype (%),[2],0.56% and 0%
same,Population Mitochondria Different-Phenotype (%),[2],28.09% and 26.67%
same,Population Mitotic Cells (%),[2],94.7% and 80.22%
same,Population Normal (%),[2],100%
same,Population Pyknosed Nuclei (%),[2],41.51% and 79.82%
same,Total Cell Count,[2],318 and 114
same,Population Apoptotic (%),[3],13.08% and 17.17%
same,Population Fragmented Nuclei (%),[3],0.93% and 3.47%
same,Population Healthy Nuclei (%),[3],74.95% and 27.78%
same,Population Hoechst High Intensity Objects (%),[3],0%
same,Population Membrane Permeable-Phenotype (%),[3],1.49% and 2.5%
same,Population Mitochondria Different-Phenotype (%),[3],17.33% and 12.5%
same,Population Mitotic Cells (%),[3],86.92% and 82.83%
same,Population Normal (%),[3],100%
same,Population Pyknosed Nuclei (%),[3],24.12% and 68.75%
same,Population Tubulin-Different-Phenotype (%),[3],19.8% and 10%
same,Population Apoptotic (%),[4],12.61% and 19.59%
same,Population Fragmented Nuclei (%),[4],1.6% and 5.3%
same,Population Hoechst High Intensity Objects (%),[4],0%
same,Population Membrane Permeable-Phenotype (%),[4],1.05% and 3.57%
same,Population Mitochondria Different-Phenotype (%),[4],16.84% and 25%
same,Population Mitotic Cells (%),[4],87.39% and 80.41%
same,Population Normal (%),[4],100%
same,Population Tubulin-Different-Phenotype (%),[4],19.21% and 17.86%
same,Population Apoptotic (%),[5],7.89% and 20.99%
same,Population Fragmented Nuclei (%),[5],2.1% and 1.11%
same,Population Healthy Nuclei (%),[5],85.6% and 53.89%
same,Population Hoechst High Intensity Objects (%),[5],0%
same,Population Membrane Permeable-Phenotype (%),[5],6.24% and 0%
same,Population Mitochondria Different-Phenotype (%),[5],18.81% and 29.9%
same,Population Mitotic Cells (%),[5],92.11% and 79.01%
same,Population Normal (%),[5],100%
same,Population Fragmented Nuclei (%),[6],3.22% and 0%
same,Population Healthy Nuclei (%),[6],84.41% and 59.29%
same,Population Hoechst High Intensity Objects (%),[6],0% and 0.71%
same,Population Membrane Permeable-Phenotype (%),[6],4.23% and 1.2%
same,Population Mitochondria Different-Phenotype (%),[6],18.89% and 40.96%
same,Population Mitotic Cells (%),[6],94.37% and 80.7%
same,Population Normal (%),[6],100% and 99.29%
